A selection: hits, their analogues and other compounds. The true share with any hit is near 2.9%.
SENP8 block-1 – human SENP8 protease inhibitors, primary screen, biochemical, fluorescence, Nedd8 protein substrate, uHTS; recombinant SENP8; inhibition, % at 20 µM; hit rate 0.64% among 360,000; AID 602440, 2012; in the data active = inhibition mostly above about 40%, no sharp cut-off; inactive = mostly below about 27%
SENP6 inh – SENP6 protease inhibitors, primary screen, biochemical, luminescence, uHTS | hit rate 1.8% among 330,000 | Recombinant SENP6 catalytic domain, aminoluciferin luminescence | inhibition, % at 10 µM | AID 2599, 2010 | Sentrin-specific protease 6 (Homo sapiens), Q9GZR1;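 active = inhibition above about 50% at the single tested dose, limit read from the data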;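 also: plate controls were DMSO wells with enzyme for no effect and DMSO wells lacking enzyme for full effect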
Target sequence (Q9GZR1 628-1112 limits assumed): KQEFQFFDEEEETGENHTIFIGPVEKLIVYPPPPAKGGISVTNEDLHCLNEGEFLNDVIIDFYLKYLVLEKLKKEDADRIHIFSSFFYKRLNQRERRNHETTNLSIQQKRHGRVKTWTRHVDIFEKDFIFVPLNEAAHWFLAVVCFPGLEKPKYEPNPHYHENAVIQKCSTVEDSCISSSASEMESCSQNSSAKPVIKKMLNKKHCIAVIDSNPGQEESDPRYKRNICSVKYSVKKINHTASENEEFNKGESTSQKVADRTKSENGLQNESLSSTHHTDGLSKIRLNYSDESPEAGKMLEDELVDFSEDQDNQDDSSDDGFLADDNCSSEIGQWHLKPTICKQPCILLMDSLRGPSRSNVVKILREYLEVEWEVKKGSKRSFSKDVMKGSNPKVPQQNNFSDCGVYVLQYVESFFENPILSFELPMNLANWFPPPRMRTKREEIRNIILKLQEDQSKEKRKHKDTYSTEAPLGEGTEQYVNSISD
HSP90 refold inh – HSP90 inhibitors, primary screen, cell lysate, luminescence; Rabbit reticulocyte lysate, luciferase refolding luminescence, 3 h; Heat shock protein HSP 90 (rabbit reticulocyte lysate; luciferase refolding); hit rate 0.91% among 290,000; inhibition, % at 5.6 µM;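 active = inhibition above the screen-wide mean plus 3 SD, computed separately per campaign, cut at about 16% in these data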;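 also: 0% = DMSO wells and 100% = 60 µM geldanamycin wells; inhibitors lower the luminescence because luciferase stays unfolded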
SENP1 FRET inh – human SENP1 catalytic domain inhibitors, primary screen, biochemical, FRET, uHTS | inhibition, % at 10 µM | AID 624204, 2012 | Sentrin-specific protease 1 (Homo sapiens), Q9P0U3 | recombinant SENP1 catalytic domain, CyPet-SUMO1-YPet FRET cleavage | hit rate 0.21% among 360,000;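 active = inhibition at least 30% at 10 µM, raw YFP signal under a set limit, fluorescence ratio 0.5 to 1.5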;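 also: 0% = enzyme with DMSO and 100% = no enzyme wells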
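Test system: hSENP1 catalytic domain, recombinant; Amount: 20 pM final SENP1 enzyme; Medium: Tris pH 8 buffer plus EDTA, NaCl, BME, BSA, NP40, catalase; Schedule: 50 min enzyme reaction, room temperature, light-protected; Technique: FRET fluorescence in CFP and YFP emission channels; Controls: no-enzyme wells low, DMSO-plus-enzyme wells high control.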
SENP7 inh – SENP7 protease inhibitors, primary screen, biochemical, luminescence, uHTS. hit rate 1.5% among 330,000. recombinant SENP7, Z-RLRGG-aminoluciferin luminescence, 40 min. Sentrin-specific protease 7 (Homo sapiens), Q9BQF6. inhibition, % at 5 µM;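 active = inhibition above about 50% at the single test dose, limit read from the data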;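 also: plate controls were DMSO with enzyme for no effect and no enzyme buffer wells for full effect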
SENP8 block-2 – SENP8 protease inhibitors, primary screen, biochemical, luminescence; purified SENP8, Z-RLRGG-aminoluciferin cleavage; hit rate 1.2% among 330,000; inhibition, % at 10 µM; AID 2540, 2010; in the data active = inhibition above about 50%
SENP8 conf – SENP8 protease inhibitors, retest, confirmation, biochemical, luminescence, single concentration. hit rate 40% among 6,200. shares compounds with SENP7 inh. AID 488912, 2010. inhibition, % at 12.5 µM. Recombinant SENP8, Z-RLRGG-aminoluciferin luminescence, 60 min;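 active = mean inhibition across replicates above about 50%, limit read from the data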
SENP6 conf – SENP6 protease inhibitors, confirmation, biochemical, luminescence, single concentration; shares compounds with SENP7 inh; recombinant SENP6, Z-RLRGG-aminoluciferin luminescence; inhibition, % at 12.5 µM; hit rate 58% among 6,200
SENP7 conf – SENP7 protease inhibitors, retest, confirmation, biochemical, luminescence, single concentration. hit rate 69% among 6,200. shares compounds with SENP7 inh. recombinant SENP7, Z-RLRGG-aminoluciferin luminescence, 40 min. inhibition, % at 12.5 µM
Casp3 select – caspase-3 protease inhibitors, confirmation, selectivity assay for SENP inhibitor project, biochemical, single concentration | purified caspase-3, Z-DEVD-aminoluciferin luminescence, 60 min | inhibition, % at 12.5 µM | hit rate 60% among 6,200 | shares compounds with SENP7 inh;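 active = mean inhibition above about 50%, limit read from the data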;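 also: plate controls were enzyme with DMSO for no effect and wells without caspase-3 for full effect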
SENP luc ctr – luminescence interference (SENP counter-screen). inhibition, % at 12.5 µM. hit rate 39% among 6,200. shares compounds with SENP7 inh. AID 488919. Pre-incubated SENP8/Z-RLRGG-aminoluciferin, luciferase luminescence interference;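 active = mean inhibition above about 50% when retested at one dose, limit read from the data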;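 also: plate controls were DMSO wells with completed reaction for no effect and substrate without enzyme for full effect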
Numbers without * were called inactive; i = inactive; nt = not tested or not shown.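 The calls were made as follows, unless noted: active = mean inhibition above about 50% in the one-dose retest (limit read from the data); inactive = the rest.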

SMILES	SENP8 block-1	SENP6 inh	HSP90 refold inh	SENP1 FRET inh	SENP7 inh	SENP8 block-2	SENP8 conf	SENP6 conf	SENP7 conf	Casp3 select	SENP luc ctr
COc1nc(=O)n(C2C=CC(=O)O2)cc1F (stereo not drawn)	9	nt	nt	1	nt	nt	nt	nt	nt	nt	nt
COC(=O)Nc1ccc(SCC(=O)c2cccc([N+](=O)[O-])c2)cc1	23	-15	0	-1	12	-10	nt	nt	nt	nt	nt
O=C(/C=C/Nc1ccccc1C(=O)O)c1cccs1	-51	92*	0	-32	21	82*	4	96*	102*	98*	93*
Cc1ccc(-c2nnc(-c3ccccc3)o2)cc1Br	4	59*	-1	-3	75*	28	20	19	24	41	9
COc1ccc(C(=O)COC(=O)c2sccc2C)cc1OC	8	2	nt	-1	0	0	nt	nt	nt	nt	nt
CSc1ccc(/C=N/NC(=O)c2sccc2C)cc1	-158	94*	1	1	100*	92*	14	61*	101*	63*	-5
O=C(Nc1nc2ccccc2s1)c1ccc(N2CCCCC2)c([N+](=O)[O-])c1	39	52*	13	-1	54*	35	-5	4	27	25	2
COc1ccc2nc(NC(=O)c3ccccc3C(=O)O)sc2c1	10	-19	-2	3	-7	-1	nt	nt	nt	nt	nt
Cc1ccc(NCc2ccccc2O)cc1C	8	52*	-3	2	34	42	40	40	74*	41	57*
COc1cccc(C(=O)NC(=S)Nc2ccc(N(C)C)cc2)c1	19	57*	0	1	28	32	48	57*	78*	39	24
Cc1ccc(NC(=O)Nc2cccc(F)c2)nc1	7	52*	-3	0	53*	12	5	26	36	38	12
Nn1c(SCC(=O)Nc2cccc(Br)c2)nnc1C1CC1	3	-11	nt	1	5	-2	nt	nt	nt	nt	nt
COc1ccc2nc(NC(=O)c3cnccn3)sc2c1	3	17	5	-5	76*	49	16	49	82*	80*	21
O=C(CC1Nc2ccccc2NC1=O)NCCc1ccccc1 (stereo not drawn)	-273	1	0	-63	5	4	nt	nt	nt	nt	nt
CCc1noc(C)c1C(=O)Nc1nc2c(F)cc(F)cc2s1	-26	90*	nt	-7	73*	83*	52*	86*	98*	87*	51*
Nc1ccccc1-c1nnc(-c2ccc(-c3ccccc3)cc2)o1	-272	14	2	-40	96*	77*	8	10	16	51*	-4
O=C(CSC(=S)N1CCCC1)Nc1ncc(Cl)cc1Cl	-6	-5	nt	1	-16	-8	nt	nt	nt	nt	nt
Oc1ccc(-c2nc3ncccn3c2Nc2ccc3c(c2)OCO3)cc1	13	86*	0	27	93*	17	9	8	-7	-3	6
Fc1ccc2nc3[nH]c4ccccc4c3nc2c1	-211	74*	0	-58	74*	47	8	53*	53*	61*	25
CCS(=O)(=O)c1ccc2oc(Nc3ccccc3Cl)nc2c1	10	95*	4	-1	92*	91*	74*	92*	99*	94*	26
COc1ccc(CNC(=O)CN(C(=O)c2snc(C(N)=O)c2N)c2ccc(OC)c(OC)c2)cc1	-82	-6	1	0	7	3	nt	nt	nt	nt	nt
Oc1cc2ccccc2cc1-c1n[nH]c(=S)o1	-275	91*	5	3	75*	94*	98*	98*	101*	96*	96*
CN(C)c1cccc(C(=O)NCCCSc2ccccc2)c1	-382	-3	-1	1	0	-6	nt	nt	nt	nt	nt
O=c1[nH]c(/C=C/c2ccccc2F)nc2ccccc12	i	92*	13	0	96*	83*	76*	79*	89*	91*	22
CC(C)=CCC[C@H](C)C[C@@H]1Cc2[nH][nH]c(=O)c2[C@H](c2ccc(Cl)cc2)O1	9	nt	nt	0	nt	nt	nt	nt	nt	nt	nt
SMILES	SENP8 block-1	SENP6 inh	HSP90 refold inh	SENP1 FRET inh	SENP7 inh	SENP8 block-2	SENP8 conf	SENP6 conf	SENP7 conf	Casp3 select	SENP luc ctr
COC(=O)c1ccc(-c2nc3ccccc3[nH]2)cc1	-427	88*	10	3	95*	85*	93*	93*	100*	96*	91*
COc1ccc(N=C(C)C2=C(O)c3ccccc3C2=O)cc1	16	87*	0	3	77*	73*	30	74*	71*	39	12
O=C(NCC1CCCO1)c1ccc2c3n(nc2c1)-c1ccccc1CO3 (stereo not drawn)	-184	15	nt	-3	-3	11	nt	nt	nt	nt	nt
CCN1C(=O)[C@@H]2[C@H](C1=O)[C@@H]1CC(C(=O)OC)=C[C@@H](C(=O)OC)C3C1=C(C(=O)C3(CC)CC)[C@@H]2C (stereo partly drawn)	nt	-16	nt	nt	-6	1	nt	nt	nt	nt	nt
CCCC(=O)Nc1nc(-c2ccccc2)ns1	13	-6	1	-1	-2	0	nt	nt	nt	nt	nt
COc1cccc(NC(=O)c2ccc3snnc3c2)c1	33	64*	0	-1	58*	48	56*	52*	84*	75*	64*

Screens as filed in PubChem.
